One assay has as its system SKOV-3 cells. Description: Combination index of PTX and CBP. It is filed as cell-based, Human. As to conditions: read-out: IC50 of a single drug. The method, boiled down:
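SKOV-3 cells cultured in McCoy's 5A with 10% FBS and penicillin-streptomycin at 37°C, 5% CO2. Seeded at 5.0×10³ cells/well and left overnight. Exposed for 48 h to each drug alone and to mixtures at various ratios, with the mixtures' final PTX at 0.2–50.0 μM. CCK-8 added for 2 h, then absorbance read at 450 nm. Data given as mean ± SD, n = 3.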

The next assay has as its system SKOV-3 tumor. As to the kind of experiment: In vivo targeting. As to conditions: 0.11 µg DiR/g i.v., 1-24 h, tumor-bearing NU/NU mice. The method, boiled down: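 Tumors made by injecting 1.0×10⁷ SKOV-3 cells/100 µL into the right lower abdomen of female NU/NU mice aged 5–6 weeks. At about 400 mm³, mice were randomised to free DiR or DiR-labelled liposomes, given by tail vein. Mice were anaesthetised with 4.0% chloral hydrate and imaged at 1, 2, 6, 12 and 24 h. They were then killed for ex vivo imaging and quantification of the tumor, heart, liver, spleen, lungs and kidneys.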

Molecules are shown by their SMILES. Read-outs that look alike come from different tables or passages of the source.

Take `N.N.O=C([O-])C1(C(=O)[O-])CCC1.[Pt+2]` [CBP, carboplatin]: the IC50 in the assay with SKOV-3 cells (single drug, SKOV-3 cells, 48 h, CCK-8) stood at 19.2 µM. As to `CCCCCCCCCCCCCCCCCCN1/C(=C/C=C/C=C/C=C/C2=[N+](CCCCCCCCCCCCCCCCCC)c3ccccc3C2(C)C)C(C)(C)c2ccccc21.[I-]` [DiR], the “Enrichment in the tumor site” value in the assay with SKOV-3 tumor is given as “not enriched in the tumor site”.

As to `CC(=O)O[C@H]1C(=O)[C@@]2(C)[C@H]([C@H](OC(=O)c3ccccc3)[C@]3(O)C[C@H](OC(=O)[C@H](O)[C@@H](NC(=O)c4ccccc4)c4ccccc4)C(C)=C1C3(C)C)[C@]1(OC(C)=O)CO[C@@H]1C[C@@H]2O` [PTX, Paclitaxel], the IC50 in the assay with SKOV-3 cells (Homo sapiens, SK-OV-3, 48 h) stood at 3.89 µM.

As usually defined, the IC50 is the point on the concentration scale where inhibition reaches its midpoint.

The record behind these values is paper PMC9274295 (International Journal of Nanomedicine, 2022).
